Measured values as given in ChEMBL document CHEMBL1128434, “Gonadotropin-releasing hormone antagonists: novel members of the azaline B family” (1995).

Key:
Rattus norvegicus [1] = species on record: Rattus norvegicus; experiment: Duration of action measured using castrated male rat assay to inhibit luteinizing hormone release.; fully active at 48 hr but not at 72 hr; assay type: functional
Rattus norvegicus [2] = species on record: Rattus norvegicus; experiment: Effect in the anti ovulatory assay (AOA) in rats expressed as no. of rats ovulating/No of rats treated at 0.5 mg; 6/6; assay type: functional
Rattus norvegicus [3] = species on record: Rattus norvegicus; experiment: Effect in the anti ovulatory assay (AOA) in rats expressed as no. of rats ovulating/No of rats treated at 1.0 mg; 2/10; assay type: functional
[4] = target: T1, Gonadotropin-releasing hormone receptor (Rattus norvegicus) (UniProt P30969); experiment: In vitro potency to inhibit GnRH-mediated LH secretion by cultured pituitary cells relative to [Ac-delta-Pro1,DFpa2,DTrp36]GnRH.; assay type: functional, cell-based; conditions: Pituitary gland cell
T1 sequence (whole entry): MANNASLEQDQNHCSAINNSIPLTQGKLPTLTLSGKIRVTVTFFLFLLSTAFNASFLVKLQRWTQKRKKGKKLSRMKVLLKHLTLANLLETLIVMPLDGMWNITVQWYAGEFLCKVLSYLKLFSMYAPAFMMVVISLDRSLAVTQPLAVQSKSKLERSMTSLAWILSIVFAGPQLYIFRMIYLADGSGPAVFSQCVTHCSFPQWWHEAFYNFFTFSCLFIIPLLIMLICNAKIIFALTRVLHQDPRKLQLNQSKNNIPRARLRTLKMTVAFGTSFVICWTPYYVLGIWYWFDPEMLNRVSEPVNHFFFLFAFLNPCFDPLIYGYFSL
Summary of the method: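 Dispersed rat pituitary cells in culture; antagonist inhibition of GnRH-stimulated LH secretion. Potency expressed relative to standard antagonist [Ac-Δ3Pro1,D4FPhe2,DTrp3,6]GnRH taken as 1.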

Rattus norvegicus [5] = species on record: Rattus norvegicus; experiment: Effect in the anti ovulatory assay (AOA) in rats expressed as no. of rats ovulating/No of rats treated at 1.0 mg; 3/11; assay type: functional
Rattus norvegicus [6] = species on record: Rattus norvegicus; experiment: Effect in the anti ovulatory assay (AOA) in rats expressed as no. of rats ovulating/No of rats treated at 0.5 mg; 4/4; assay type: functional
[7] = target: T1, Gonadotropin-releasing hormone receptor (Rattus norvegicus); experiment: Duration of action measured using castrated male rat assay to inhibit luteinizing hormone release.; fully active at 72 hr; assay type: functional
Rattus norvegicus [8] = species on record: Rattus norvegicus; experiment: Effect in the anti ovulatory assay (AOA) in rats expressed as no. of rats ovulating/No of rats treated at 1.0 mg; 1/8; assay type: functional
Rattus norvegicus [9] = species on record: Rattus norvegicus; experiment: Effect in the anti ovulatory assay (AOA) in rats expressed as no. of rats ovulating/No of rats treated at 0.5 mg; 10/14; assay type: functional
Rattus norvegicus [10] = species on record: Rattus norvegicus; experiment: Effect in the anti ovulatory assay (AOA) in rats expressed as no. of rats ovulating/No of rats treated at 1.0 mg; 6/6; assay type: functional
Rattus norvegicus [11] = species on record: Rattus norvegicus; experiment: Effect in the anti ovulatory assay (AOA) in rats expressed as no. of rats ovulating/No of rats treated at 2.5 mg; 0/9; assay type: functional
Rattus norvegicus [12] = species on record: Rattus norvegicus; experiment: Effect in the anti ovulatory assay (AOA) in rats expressed as no. of rats ovulating/No of rats treated at 0.5 mg; 8/8; assay type: functional
Rattus norvegicus [13] = species on record: Rattus norvegicus; experiment: Effect in the anti ovulatory assay (AOA) in rats expressed as no. of rats ovulating/No of rats treated at 1.0 mg; 4/8; assay type: functional
Rattus norvegicus [14] = species on record: Rattus norvegicus; experiment: Effect in the anti ovulatory assay (AOA) in rats expressed as no. of rats ovulating/No of rats treated at 25 mg; 2/8; assay type: functional
Rattus norvegicus [15] = species on record: Rattus norvegicus; experiment: Effect in the anti ovulatory assay (AOA) in rats expressed as no. of rats ovulating/No of rats treated at 100 mg; 0/4; assay type: functional
Rattus norvegicus [16] = species on record: Rattus norvegicus; experiment: Effect in the anti ovulatory assay (AOA) in rats expressed as no. of rats ovulating/No of rats treated at 1.0 mg; 5/5; assay type: functional
Rattus norvegicus [17] = species on record: Rattus norvegicus; experiment: Effect in the anti ovulatory assay (AOA) in rats expressed as no. of rats ovulating/No of rats treated at 2.5 mg; 4/8; assay type: functional

Compound: CC(=O)N[C@H](Cc1ccc2ccccc2c1)C(=O)N[C@H](Cc1ccc(Cl)cc1)C(=O)N[C@H](Cc1cccnc1)C(=O)N[C@@H](CO)C(=O)N[C@@H](Cc1ccc(NC(=O)CCCCCNc2n[nH]c(N)n2)cc1)C(=O)N[C@H](Cc1ccc(NC(=O)CCCCCNc2n[nH]c(N)n2)cc1)C(=O)N[C@@H](CC(C)C)C(=O)N[C@@H](CCCCNC(C)C)C(=O)N1CCC[C@H]1C(=O)N[C@H](C)N
- Duration of action (Rattus norvegicus [1]): 48 h
- No. of rats ovulated (Rattus norvegicus [2]): 6
- No. of rats ovulated (Rattus norvegicus [3]): 2
- Relative potency [4]: 0.48

Compound: CC(=O)N[C@H](Cc1cnc2ccccc2c1)C(=O)N[C@H](Cc1ccc(Cl)cc1)C(=O)N[C@H](Cc1cccnc1)C(=O)N[C@@H](CO)C(=O)N[C@@H](Cc1ccc(Nc2n[nH]c(N)n2)cc1)C(=O)N[C@H](Cc1ccc(Nc2n[nH]c(N)n2)cc1)C(=O)N[C@@H](CC(C)C)C(=O)N[C@@H](CCCCNC(C)C)C(=O)N1CCC[C@H]1C(=O)N[C@H](C)N
- No. of rats ovulated (Rattus norvegicus [5]): 3
- No. of rats ovulated (Rattus norvegicus [6]): 4

Compound: CC(=O)N[C@H](Cc1ccc2ccccc2c1)C(=O)N[C@H](Cc1ccc(Cl)cc1)C(=O)N[C@H](Cc1cccnc1)C(=O)N[C@@H](CO)C(=O)N[C@@H](Cc1ccc(NC(=O)CCCNc2n[nH]c(N)n2)cc1)C(=O)N[C@H](Cc1ccc(NC(=O)CCCNc2n[nH]c(N)n2)cc1)C(=O)N[C@@H](CC(C)C)C(=O)N[C@@H](CCCCNC(C)C)C(=O)N1CCC[C@H]1C(=O)N[C@H](C)N
- Duration of action [7]: 72 h
- No. of rats ovulated (Rattus norvegicus [8]): 1
- No. of rats ovulated (Rattus norvegicus [9]): 10
- Relative potency [4]: 0.21

Compound: CC(=O)N[C@H](Cc1ccc2ccccc2c1)C(=O)N[C@H](Cc1ccc(Cl)cc1)C(=O)N[C@H](Cc1cccnc1)C(=O)N[C@@H](CO)C(=O)N[C@@H](Cc1ccc(Nc2n[nH]c(N)n2)cc1)C(=O)N[C@H](Cc1ccc(Nc2n[nH]c(N)n2)cc1)C(=O)N[C@@H](Cc1ccccc1)C(=O)N[C@@H](CCCCNC(C)C)C(=O)N1CCC[C@H]1C(=O)N[C@H](C)N
- Duration of action (Rattus norvegicus [1]): Intermediate
- No. of rats ovulated (Rattus norvegicus [10]): 6
- No. of rats ovulated (Rattus norvegicus [11]): 0

Compound: CC(=O)N[C@H](Cc1ccc2ccccc2c1)C(=O)N[C@H](Cc1ccc(Cl)cc1)C(=O)N[C@H](Cc1cccnc1)C(=O)N[C@@H](CO)C(=O)N[C@@H](Cc1ccc(NC(=O)c2cnccn2)cc1)C(=O)N[C@H](Cc1ccc(NC(=O)c2cnccn2)cc1)C(=O)N[C@@H](CC(C)C)C(=O)N[C@@H](CCCCNC(C)C)C(=O)N1CCC[C@H]1C(=O)N[C@H](C)N
- No. of rats ovulated (Rattus norvegicus [12]): 8
- No. of rats ovulated (Rattus norvegicus [13]): 4

Compound: CC[C@H](C)[C@H](NC(=O)[C@H](CC(C)C)NC(=O)[C@@H](Cc1ccc(Nc2n[nH]c(N)n2)cc1)NC(=O)[C@H](Cc1ccc(Nc2n[nH]c(N)n2)cc1)N(C)C(=O)[C@H](CO)NC(=O)[C@@H](Cc1cccnc1)NC(=O)[C@@H](Cc1ccc(Cl)cc1)NC(=O)[C@@H](Cc1ccc2ccccc2c1)NC(C)=O)C(=O)N1CCC[C@H]1C(=O)N[C@H](C)N
- No. of rats ovulated (Rattus norvegicus [14]): 2
- No. of rats ovulated (Rattus norvegicus [15]): 0

Compound: CC(=O)N[C@H](Cc1ccc2ccccc2c1)C(=O)N[C@H](Cc1ccc(Cl)cc1)C(=O)N[C@H](Cc1cccnc1)C(=O)N[C@@H](CO)C(=O)N[C@@H](Cc1ccc(NC(=O)CCl)cc1)C(=O)N[C@H](Cc1ccc(NC(=O)CCl)cc1)C(=O)N[C@@H](CC(C)C)C(=O)N[C@@H](CCCCNC(C)C)C(=O)N1CCC[C@H]1C(=O)N[C@H](C)N
- No. of rats ovulated (Rattus norvegicus [16]): 5
- No. of rats ovulated (Rattus norvegicus [17]): 4
